“And” between values parts separate entries of the source, which are not always exact repeats. Identical values can stand only once.
What was measured:
SK-OV-3 = experiment: Growth inhibition of human SKOV3 cells after 48 hrs by sulforhodamine B assay; type: functional; details: SK-OV-3, 48 h
Summary of the method: (§1)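 Panel of 60 human cancer cell lines; for each compound, dose–response curves per cell line measured at a minimum of five concentrations at 10-fold dilutions. Cells exposed continuously to drug for 48 h, and growth was read out by sulforhodamine B staining.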

OVCAR-5 = experiment: Growth inhibition of human OVCAR5 cells after 48 hrs by sulforhodamine B assay; type: functional; details: OVCAR-5, 48 h; summary of the method: as §1
NCI/ADR-RES = experiment: Growth inhibition of human NCI/ADR-RES cells after 48 hrs by sulforhodamine B assay; type: functional; summary of the method: as §1
A549 = experiment: Growth inhibition of human A549 cells after 48 hrs by sulforhodamine B assay; type: functional; details: A549, 48 h
Summary of the method: (§2)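 Dose–response in each cell line over at least five concentrations at 10-fold dilutions, with 48 h continuous exposure and sulforhodamine B read-out.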

SN12C = experiment: Growth inhibition of human SN12C cells after 48 hrs by sulforhodamine B assay; type: functional; summary of the method: as §1
Hs-578T = experiment: Growth inhibition of human Hs 578T cells after 48 hrs by sulforhodamine B assay; type: functional; summary of the method: as §1
TK-10 = experiment: Growth inhibition of human TK10 cells after 48 hrs by sulforhodamine B assay; type: functional; details: TK-10, 48 h; summary of the method: as §1
UACC-62 = experiment: Growth inhibition of human UACC62 cells after 48 hrs by sulforhodamine B assay; type: functional; details: UACC-62, 48 h; summary of the method: as §1
CCRF-CEM = experiment: Growth inhibition of human CCRF-CEM cells after 48 hrs by sulforhodamine B assay; type: functional; summary of the method: as §2
A-375 [1] = experiment: Cell cycle arrest in human A375 cells assessed as accumulation at G0/G1 phase at 2 uM after 24 hrs using propidium iodide staining by flow cytometry; type: functional
Summary of the method: (§3)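 A375 cells (5×10^5) grown 24 h, then exposed to compound 24 h (DMSO control). Trypsin–EDTA harvest, fixed in ice-cold 70% ethanol at 4 °C 30 min, RNase A 37 °C 30 min, propidium iodide staining. DNA content measured by flow cytometry on 20,000 events, gated as sub-G1/G0, G1, S and G2/M.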

Malme-3M = experiment: Growth inhibition of human MALME-3M cells after 48 hrs by sulforhodamine B assay; type: functional; summary of the method: as §1
HCC 2998 = experiment: Growth inhibition of human HCC2998 cells after 48 hrs by sulforhodamine B assay; type: functional; details: HCC 2998, 48 h; summary of the method: as §1
HOP-62 = experiment: Growth inhibition of human HOP62 cells after 48 hrs by sulforhodamine B assay; type: functional; details: HOP-62, 48 h; summary of the method: as §1
SW-620 = experiment: Growth inhibition of human SW620 cells after 48 hrs by sulforhodamine B assay; type: functional; details: SW-620, 48 h; summary of the method: as §1
HCT-116 = experiment: Growth inhibition of human HCT116 cells after 48 hrs by sulforhodamine B assay; type: functional; details: HCT-116, 48 h; summary of the method: as §1
RXF 393 = experiment: Growth inhibition of human RXF393 cells after 48 hrs by sulforhodamine B assay; type: functional; details: RXF 393, 48 h; summary of the method: as §1
HT-29 [2] = experiment: Growth inhibition of human HT-29 cells after 48 hrs by sulforhodamine B assay; type: functional; details: HT-29, 48 h; summary of the method: as §1
NCI-H460 = experiment: Growth inhibition of human NCI-H460 cells after 48 hrs by sulforhodamine B assay; type: functional; details: NCI-H460, 48 h; summary of the method: as §1
NCI-H23 = experiment: Growth inhibition of human NCI-H23 cells after 48 hrs by sulforhodamine B assay; type: functional; details: NCI-H23, 48 h; summary of the method: as §1
DU-145 = experiment: Growth inhibition of human DU145 cells after 48 hrs by sulforhodamine B assay; type: functional; details: DU-145, 48 h; summary of the method: as §2
Calf thymus DNA = experiment: Binding affinity to calf thymus duplex-form DNA assessed as cleavage of pBR322 after 16 hrs by restriction endonuclease digestion assay in presence of BamHI; type: nucleic-acid assay; details: Bos taurus
Summary of the method: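 pBR322 DNA (500 ng) preincubated with compound (5–30 μM) 16 h at 37 °C, then digested with BamHI (20 U) 1 h at 37 °C. Products run on 1% agarose in Tris–acetate EDTA, 80 V, 2 h. Read-out was ethidium bromide staining under UV, with an undigested and a fully digested control.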

[3] = Toxicity in SCID mouse; type: organism-based; details: in vivo
HT-29 [4] = experiment: Antitumor activity against human HT-29 cells xenografted in SCID mouse assessed as reduction tumor volume at 15 mg/kg, ip measured on day 14; type: functional; details: route intraperitoneal
Summary of the method: (§4)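 HT29 xenografts in scid mice; dosing ip on days 1, 5 and 9 (q4d), 5 or 10 mg/kg per dose (total 15 or 30 mg/kg); vehicle control group. Tumour volume, body weight and toxicity followed for 35 days. Relative tumour volume = volume on given day / volume on day 1; T/C = mean RTV treated / mean RTV control.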

A-375 [5] = experiment: Cell cycle arrest in human A375 cells assessed as accumulation at G0 phase at 0.5 uM after 24 hrs using propidium iodide staining by flow cytometry; type: functional; summary of the method: as §3
A-375 [6] = experiment: Cell cycle arrest in human A375 cells assessed as accumulation at G1 phase at 1 uM after 24 hrs using propidium iodide staining by flow cytometry; type: functional; summary of the method: as §3
HT-29 [7] = experiment: Antitumor activity against human HT-29 cells xenografted in SCID mouse assessed as reduction tumor volume at 30 mg/kg, ip measured on day 25; type: functional; details: route intraperitoneal; summary of the method: as §4
HT-29 [8] = experiment: Antitumor activity against human HT-29 cells xenografted in SCID mouse assessed as reduction tumor volume at 30 mg/kg, ip measured on day 5; type: functional; details: route intraperitoneal; summary of the method: as §4
Mus musculus [9] = experiment: Toxicity in SCID mouse assessed as weight loss at 15 mg/kg, ip; type: organism-based; design: dose 15 mg/kg, route intraperitoneal; details: in vivo
Summary of the method: (§5)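 HT29 xenograft-bearing scid mice dosed ip at 5 or 10 mg/kg on days 1, 5 and 9 (q4d), totalling 15 or 30 mg/kg. Vehicle-treated control group. Body weight, survival and signs of overt toxicity were recorded over the 35-day study.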

HT-29 [10] = experiment: Antitumor activity against human HT-29 cells xenografted in SCID mouse assessed as reduction tumor volume at 30 mg/kg, ip measured on day 14; type: functional; details: route intraperitoneal; summary of the method: as §4
HT-29 [11] = experiment: Antitumor activity against human HT-29 cells xenografted in SCID mouse assessed as reduction tumor volume at 15 mg/kg, ip measured on day 17; type: functional; details: route intraperitoneal; summary of the method: as §4
HT-29 [12] = experiment: Antitumor activity against human HT-29 cells xenografted in SCID mouse assessed as reduction tumor volume at 30 mg/kg, ip measured on day 1; type: functional; details: route intraperitoneal; summary of the method: as §4
HT-29 [13] = experiment: Antitumor activity against human HT-29 cells xenografted in SCID mouse assessed as reduction tumor volume at 15 mg/kg, ip measured on day 35; type: functional; details: route intraperitoneal; summary of the method: as §4
HT-29 [14] = experiment: Antitumor activity against human HT-29 cells xenografted in SCID mouse assessed as reduction tumor volume at 30 mg/kg, ip measured on day 32; type: functional; details: route intraperitoneal; summary of the method: as §4
HT-29 [15] = experiment: Antitumor activity against human HT-29 cells xenografted in SCID mouse assessed as reduction tumor volume at 30 mg/kg, ip measured on day 28; type: functional; details: route intraperitoneal; summary of the method: as §4
Mus musculus [16] = experiment: Toxicity in SCID mouse assessed as mortality at 50 mg/kg, ip; type: organism-based; design: dose 50 mg/kg, route intraperitoneal; details: in vivo
A-375 [17] = experiment: Cell cycle arrest in human A375 cells assessed as accumulation at sub-G0 phase at 1 uM after 24 hrs using propidium iodide staining by flow cytometry; type: functional; summary of the method: as §3
Mus musculus [18] = experiment: Toxicity in SCID mouse assessed as mortality at 15 mg/kg, ip; type: organism-based; design: dose 15 mg/kg, route intraperitoneal; details: in vivo; summary of the method: as §5

Row | SMILES | GI50 (SK-OV-3) [µM] | GI50 (OVCAR-5) [µM] | GI50 (NCI/ADR-RES) [µM] | GI50 (A549) [µM] | GI50 (SN12C) [µM] | GI50 (Hs-578T) [µM] | GI50 (TK-10) [µM] | GI50 (UACC-62) [µM] | GI50 (CCRF-CEM) [µM] | Activity (A-375 [1]) [%] | GI50 (Malme-3M) [µM] | GI50 (HCC 2998) [µM] | GI50 (HOP-62) [µM] | GI50 (SW-620) [µM] | GI50 (HCT-116) [µM] | GI50 (RXF 393) [µM] | GI50 (HT-29 [2]) [µM] | GI50 (NCI-H460) [µM] | GI50 (NCI-H23) [µM] | GI50 (DU-145) [µM] | further results
1 | COc1cc2c(cc1OCCCCC(=O)Nc1ccc(-c3nc4ccccc4s3)cc1)N=C[C@@H]1CCCN1C2=O | 4.47 | 3.55 | 11 | 3.39 | 2.82 | 2.75 | 3.24 | 1.74 | 1.2 | 88.44 | 1.91 | 1.58 | 2.45 | 1.62 | 1.86 | 1.62 | 2.14 | 1.66 | – | – | –
2 | COc1cc(-c2nc3ccccc3s2)ccc1OCCCCOc1cc2c(cc1OC)C(=O)N1CCC[C@H]1C=N2 | 2.4 | 0.501 | 1.91 | 2.69 | 0.955 | 1.02 | 1.51 | 1.12 | 0.339 | 90.55 | 1.55 | 0.646 | 1.41 | 0.794 | 0.525 | 0.24 | 0.537 | 0.646 | 1.48 | 0.302 | Activity (Calf thymus DNA): Dose-dependent effect
3 | COc1cc(-c2nc3ccccc3s2)ccc1OCCCCCOc1cc2c(cc1OC)C(=O)N1CCC[C@H]1C=N2 | 0.178 | 0.0708 | 0.269 | 0.24 | 0.2 | 0.141 | 0.331 | 0.0813 | 0.0219 | 93.79 | 0.145 | 0.126 | 0.0457 | 0.0562 | 0.0389 | 0.0513 | 0.0407 | 0.0398 | 0.0617 | 0.0339 | MTD [3]: < 50 mg/kg; T/C (HT-29 [4]): 0.58% and 0.3%; Activity (A-375 [5]): 2.13%; Activity (A-375 [6]): 61.56%; T/C (HT-29 [7]): 0.67%; T/C (HT-29 [8]): 0.85%; Activity (Mus musculus [9]): Non-toxic; Activity (Calf thymus DNA): Dose-dependent effect; T/C (HT-29 [10]): 0.66%; T/C (HT-29 [11]): 0.65% and 0.28%; T/C (HT-29 [12]): 1%; T/C (HT-29 [13]): 0.82% and 0.14%; T/C (HT-29 [14]): 0.76%; T/C (HT-29 [15]): 0.75%; Activity (Mus musculus [16]): Non-toxic; Activity (A-375 [17]): 2.7%; Activity (Mus musculus [18]): Non-toxic

— ChEMBL document CHEMBL1177643, “Synthesis, DNA-binding ability and anticancer activity of benzothiazole/benzoxazole-pyrrolo[2,1-c][1,4]benzodiazepine conjugates” (Bioorg Med Chem, 2010)
